From ChEMBL document CHEMBL1240487, “Discovery of a potent, selective, and orally bioavailable pyridinyl-pyrimidine phthalazine aurora kinase inhibitor” (J Med Chem, 2010) come the findings set out here.

SMILES strings stand for the structures. Converted amounts (≈) assume the structure as drawn.

Data set [1] deals with Tyrosine-protein kinase ABL1 (Homo sapiens, UniProt P00519). Kind of data set: Inhibition of Abl by HTRF assay. The procedure, abridged: (§1)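 Enzyme inhibition was run with ATP at its Km for each kinase. Values are averages of at least two determinations.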
In general terms: TR-FRET usually uses a lanthanide donor and a delayed reading to cut background.

The target in data set [2] is Vascular endothelial growth factor receptor 2 (Homo sapiens, UniProt P35968). Put plainly: Inhibition of KDR by HTRF assay. The procedure, abridged:
as §1

The next data set addresses T1, Ephrin type-B receptor 4 (Homo sapiens, UniProt P54760).
T1 sequence (P54760 whole entry): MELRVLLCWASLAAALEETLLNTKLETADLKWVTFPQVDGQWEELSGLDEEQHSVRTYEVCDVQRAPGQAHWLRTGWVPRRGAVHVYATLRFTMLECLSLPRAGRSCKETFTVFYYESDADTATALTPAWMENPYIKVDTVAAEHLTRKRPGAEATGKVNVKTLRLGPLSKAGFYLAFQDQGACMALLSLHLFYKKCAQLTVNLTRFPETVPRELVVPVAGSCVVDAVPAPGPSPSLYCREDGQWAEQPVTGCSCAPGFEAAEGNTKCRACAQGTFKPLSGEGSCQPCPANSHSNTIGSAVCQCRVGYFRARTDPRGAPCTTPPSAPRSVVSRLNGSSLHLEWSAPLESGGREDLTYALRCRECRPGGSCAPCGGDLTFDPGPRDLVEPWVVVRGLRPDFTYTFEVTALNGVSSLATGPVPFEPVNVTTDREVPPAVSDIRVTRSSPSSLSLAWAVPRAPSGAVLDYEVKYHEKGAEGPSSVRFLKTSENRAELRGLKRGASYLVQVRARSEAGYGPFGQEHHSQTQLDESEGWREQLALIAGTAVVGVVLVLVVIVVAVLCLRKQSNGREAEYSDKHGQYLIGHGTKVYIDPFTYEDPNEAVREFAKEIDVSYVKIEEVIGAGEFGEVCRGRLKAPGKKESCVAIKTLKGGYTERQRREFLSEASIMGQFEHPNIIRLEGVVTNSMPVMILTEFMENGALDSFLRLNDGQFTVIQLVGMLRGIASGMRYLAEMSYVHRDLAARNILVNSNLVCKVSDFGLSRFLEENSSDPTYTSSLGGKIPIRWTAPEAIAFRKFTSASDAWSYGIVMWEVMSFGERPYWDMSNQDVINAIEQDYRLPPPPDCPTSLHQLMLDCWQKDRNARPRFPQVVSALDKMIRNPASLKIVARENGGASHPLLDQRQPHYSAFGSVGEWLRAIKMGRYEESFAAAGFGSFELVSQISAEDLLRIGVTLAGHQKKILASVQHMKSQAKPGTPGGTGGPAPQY
Put plainly: Inhibition of EphB4 by HTRF assay. The procedure, abridged:
as §1

The target in data set [3] is T2, Tyrosine-protein kinase JAK3 (Homo sapiens, UniProt P52333).
T2 sequence (P52333 whole entry): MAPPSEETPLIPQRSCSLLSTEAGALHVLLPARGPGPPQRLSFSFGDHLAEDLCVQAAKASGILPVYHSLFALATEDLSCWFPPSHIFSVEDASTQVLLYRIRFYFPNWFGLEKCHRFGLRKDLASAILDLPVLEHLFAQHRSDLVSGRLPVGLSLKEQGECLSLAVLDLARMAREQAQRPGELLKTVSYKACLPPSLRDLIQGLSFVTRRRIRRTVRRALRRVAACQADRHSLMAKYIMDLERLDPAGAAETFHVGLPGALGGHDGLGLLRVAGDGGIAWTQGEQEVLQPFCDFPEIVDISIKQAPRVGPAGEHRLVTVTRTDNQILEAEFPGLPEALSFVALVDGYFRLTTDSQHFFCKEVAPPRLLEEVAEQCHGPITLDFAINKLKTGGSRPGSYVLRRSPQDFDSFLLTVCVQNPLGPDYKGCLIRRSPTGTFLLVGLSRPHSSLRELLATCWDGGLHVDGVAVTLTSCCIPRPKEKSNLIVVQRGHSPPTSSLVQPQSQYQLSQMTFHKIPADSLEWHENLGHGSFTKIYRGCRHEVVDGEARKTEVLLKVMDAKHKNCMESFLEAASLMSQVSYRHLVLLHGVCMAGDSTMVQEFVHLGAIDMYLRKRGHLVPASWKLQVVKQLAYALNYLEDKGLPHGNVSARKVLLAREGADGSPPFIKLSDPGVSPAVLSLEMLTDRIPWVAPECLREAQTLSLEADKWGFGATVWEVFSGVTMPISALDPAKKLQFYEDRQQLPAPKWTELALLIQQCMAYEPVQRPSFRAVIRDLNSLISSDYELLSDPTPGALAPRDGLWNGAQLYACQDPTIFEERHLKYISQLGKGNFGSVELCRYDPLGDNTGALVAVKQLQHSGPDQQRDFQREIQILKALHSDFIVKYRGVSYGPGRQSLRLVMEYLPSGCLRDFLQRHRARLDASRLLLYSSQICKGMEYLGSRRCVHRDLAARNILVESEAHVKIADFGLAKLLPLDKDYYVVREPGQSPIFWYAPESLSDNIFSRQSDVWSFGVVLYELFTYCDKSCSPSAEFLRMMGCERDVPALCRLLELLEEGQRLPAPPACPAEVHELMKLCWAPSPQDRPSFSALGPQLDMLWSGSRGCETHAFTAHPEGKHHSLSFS
Put plainly: Inhibition of Jak3 by HTRF assay. A digest of the protocol:
as §1

Data set [4] concerns the target Mitogen-activated protein kinase 3 (Homo sapiens, UniProt P27361). Put plainly: Inhibition of Erk1 by HTRF assay. A digest of the protocol:
as §1

The target in data set [5] is Cyclin-dependent kinase 5 (Homo sapiens, UniProt Q00535). Kind of data set: Inhibition of CDK5 by HTRF assay. A digest of the protocol: as §1
Chain of Cyclin-dependent kinase 5 (Q00535 whole entry): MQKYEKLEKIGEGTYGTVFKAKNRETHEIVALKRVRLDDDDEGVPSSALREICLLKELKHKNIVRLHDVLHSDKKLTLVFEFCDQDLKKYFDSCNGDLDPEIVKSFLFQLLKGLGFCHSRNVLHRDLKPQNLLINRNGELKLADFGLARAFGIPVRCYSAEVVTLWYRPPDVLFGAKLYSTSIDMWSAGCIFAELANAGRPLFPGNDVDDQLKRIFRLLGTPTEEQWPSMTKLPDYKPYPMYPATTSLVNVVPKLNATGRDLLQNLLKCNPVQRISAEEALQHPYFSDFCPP
The target of data set [6] is Tyrosine-protein kinase BTK (Homo sapiens, UniProt Q06187). Kind of data set: Inhibition of BTK by HTRF assay.
Chain of Tyrosine-protein kinase BTK (Q06187 whole entry): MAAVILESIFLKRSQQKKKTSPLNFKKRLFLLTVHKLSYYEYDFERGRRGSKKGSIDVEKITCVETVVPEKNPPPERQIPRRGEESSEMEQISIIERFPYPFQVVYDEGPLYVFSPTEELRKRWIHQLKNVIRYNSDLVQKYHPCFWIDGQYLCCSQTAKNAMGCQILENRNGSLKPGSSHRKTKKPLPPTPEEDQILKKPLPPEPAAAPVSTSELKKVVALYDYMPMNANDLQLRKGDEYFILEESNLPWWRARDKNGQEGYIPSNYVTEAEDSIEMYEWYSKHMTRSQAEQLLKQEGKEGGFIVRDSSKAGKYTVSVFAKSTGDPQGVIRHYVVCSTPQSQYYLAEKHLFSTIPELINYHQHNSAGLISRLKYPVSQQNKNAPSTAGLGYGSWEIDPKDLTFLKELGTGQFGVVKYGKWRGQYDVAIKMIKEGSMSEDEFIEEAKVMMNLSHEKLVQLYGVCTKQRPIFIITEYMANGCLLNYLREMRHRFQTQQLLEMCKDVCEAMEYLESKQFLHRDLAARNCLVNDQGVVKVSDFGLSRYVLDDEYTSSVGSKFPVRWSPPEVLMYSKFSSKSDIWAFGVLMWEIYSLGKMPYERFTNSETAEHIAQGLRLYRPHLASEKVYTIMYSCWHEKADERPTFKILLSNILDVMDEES
Data set [7] deals with Tyrosine-protein kinase ABL1 (Homo sapiens, UniProt P00519, T315I). Put plainly: Inhibition of Abl T315I mutant by HTRF assay. The procedure, abridged:
as §1

Data set [8] has as its target Cyclin-dependent kinase 1 (Homo sapiens, UniProt P06493). Put plainly: Inhibition of CDK1 by HTRF assay. The procedure, abridged:
as §1

Data set [9] deals with Cyclin-dependent kinase 2 (Homo sapiens, UniProt P24941). Put plainly: Inhibition of CDK2 by HTRF assay. The procedure, abridged:
as §1

Data set [10] is described as follows: Oral bioavailability in Sprague-Dawley rat at 2 mg/kg. Particulars: in vivo. Format: ADME, organism-based.
Data set [11] is described as follows: Intrinsic clearance in rat liver microsomes at 1 uM after up to 40 mins. Format: ADME, Microsome.
A short description of data set [12]: Aqueous equilibrium solubility of the compound in 0.01N HCL. It is filed as physicochemical.
The subject of data set [13] is Plasma. Put plainly: Drug level in human COLO205 cells xenografted in CD1 mouse plasma at 50 mg/kg, po after 3 to 6 hrs. Set-up: dose 50 mg/kg, route oral. It is filed as ADME, organism-based, COLO 205. The conditions noted are these: in vivo. A digest of the protocol:
(§2)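 COLO 205 xenograft-bearing mice received a single 50 mg/kg oral dose (N = 12 per group). Plasma was sampled at 3, 6 and 24 h (N = 4 per time point) and analyzed for drug concentration. Results are reported as mean ± SD.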
For orientation: Xenograft models place foreign cells or tissue in a host animal.

Data set [14] is described as follows: Drug level in human COLO205 cells xenografted in CD1 mouse plasma at 50 mg/kg, po after 24 hrs. Format: ADME, organism-based, COLO 205. The arrangement: dose 50 mg/kg, route oral. A digest of the protocol:
as §2

Data set [15] in a line: Protein binding in mouse plasma at 10 uM by ultrafiltration. Format: ADME, cell-free. The conditions noted are these: read-out: PPB.
The subject of data set [16] is Plasma. Kind of data set: Fraction unbound in mouse plasma at 10 uM after 6 hrs by ultrafiltration. It is filed as ADME, cell-free.
Data set [17] has as its system Plasma. Put plainly: Fraction unbound in mouse plasma at 10 uM after 24 hrs by ultrafiltration. Format: ADME, cell-free.

Chain of Mitogen-activated protein kinase 3 (P27361 whole entry): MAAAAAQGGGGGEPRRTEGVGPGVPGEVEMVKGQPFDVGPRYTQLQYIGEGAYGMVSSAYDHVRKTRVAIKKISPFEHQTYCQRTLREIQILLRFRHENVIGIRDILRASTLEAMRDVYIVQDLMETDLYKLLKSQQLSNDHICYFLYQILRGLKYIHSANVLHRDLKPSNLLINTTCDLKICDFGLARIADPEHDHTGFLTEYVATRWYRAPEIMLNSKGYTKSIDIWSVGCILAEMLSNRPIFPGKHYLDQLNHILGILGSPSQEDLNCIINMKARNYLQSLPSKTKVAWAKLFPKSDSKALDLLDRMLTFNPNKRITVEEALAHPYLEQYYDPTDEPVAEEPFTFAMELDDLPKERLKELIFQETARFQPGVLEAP
Chain of Cyclin-dependent kinase 1 (P06493 whole entry): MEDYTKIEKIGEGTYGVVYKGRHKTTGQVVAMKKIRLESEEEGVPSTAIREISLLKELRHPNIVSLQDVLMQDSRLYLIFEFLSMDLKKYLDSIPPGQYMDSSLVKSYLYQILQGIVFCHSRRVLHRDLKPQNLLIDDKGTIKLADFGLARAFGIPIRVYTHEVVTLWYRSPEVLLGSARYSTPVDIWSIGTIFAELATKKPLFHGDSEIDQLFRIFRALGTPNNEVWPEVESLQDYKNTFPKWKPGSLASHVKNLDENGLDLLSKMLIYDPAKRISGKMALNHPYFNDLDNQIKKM
Chain of Vascular endothelial growth factor receptor 2 (P35968 whole entry): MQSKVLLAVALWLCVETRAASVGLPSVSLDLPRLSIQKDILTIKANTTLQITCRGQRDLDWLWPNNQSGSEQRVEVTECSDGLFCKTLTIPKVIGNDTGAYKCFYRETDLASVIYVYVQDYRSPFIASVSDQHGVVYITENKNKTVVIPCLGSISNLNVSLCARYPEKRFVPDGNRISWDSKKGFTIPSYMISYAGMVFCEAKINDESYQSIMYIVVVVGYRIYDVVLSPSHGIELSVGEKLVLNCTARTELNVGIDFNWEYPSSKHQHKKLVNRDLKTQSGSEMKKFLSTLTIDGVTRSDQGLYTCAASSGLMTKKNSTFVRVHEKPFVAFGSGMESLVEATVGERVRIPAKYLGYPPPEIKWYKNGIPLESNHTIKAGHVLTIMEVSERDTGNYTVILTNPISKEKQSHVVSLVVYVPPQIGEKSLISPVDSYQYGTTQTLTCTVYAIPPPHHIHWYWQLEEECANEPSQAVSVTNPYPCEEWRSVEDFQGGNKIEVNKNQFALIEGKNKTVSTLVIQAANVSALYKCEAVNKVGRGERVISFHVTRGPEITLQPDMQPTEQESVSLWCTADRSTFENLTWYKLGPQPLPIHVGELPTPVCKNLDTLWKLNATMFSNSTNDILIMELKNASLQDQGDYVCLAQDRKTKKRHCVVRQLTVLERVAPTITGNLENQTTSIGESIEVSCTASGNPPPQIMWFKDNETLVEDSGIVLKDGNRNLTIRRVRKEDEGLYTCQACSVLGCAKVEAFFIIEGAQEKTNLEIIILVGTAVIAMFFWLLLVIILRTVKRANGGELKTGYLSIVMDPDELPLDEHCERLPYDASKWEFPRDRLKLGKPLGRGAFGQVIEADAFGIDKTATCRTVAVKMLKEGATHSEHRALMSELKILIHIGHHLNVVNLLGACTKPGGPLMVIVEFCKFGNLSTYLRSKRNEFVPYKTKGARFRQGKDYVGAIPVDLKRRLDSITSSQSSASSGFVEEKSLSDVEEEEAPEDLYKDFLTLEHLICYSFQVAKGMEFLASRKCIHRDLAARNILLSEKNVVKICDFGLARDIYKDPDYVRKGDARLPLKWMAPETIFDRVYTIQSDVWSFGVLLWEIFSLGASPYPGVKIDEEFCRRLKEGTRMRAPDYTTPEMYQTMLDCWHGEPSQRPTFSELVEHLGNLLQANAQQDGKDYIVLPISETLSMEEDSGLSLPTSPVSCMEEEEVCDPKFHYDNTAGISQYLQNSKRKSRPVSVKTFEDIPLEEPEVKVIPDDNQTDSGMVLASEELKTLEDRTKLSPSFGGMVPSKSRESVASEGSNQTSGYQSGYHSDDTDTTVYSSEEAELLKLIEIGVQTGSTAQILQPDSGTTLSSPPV

`CNc1nccc(-c2cccnc2Oc2ccc(NC(=O)c3cccc(C(F)(F)F)c3)cc2C)n1`: the concentration for half-maximal inhibition (IC50) (as a rule, the concentration that gives 50% inhibition) is 0.503 µM in [1]; 3.27 µM in [2]; > 8 µM on Ephrin type-B receptor 4; > 8 µM in [3]; > 8 µM in data set [4]; > 8 µM in data set [5].
Consider `CNc1nccc(-c2cccnc2Oc2ccc(NC(=O)c3ccccc3Nc3ccccc3)cc2)n1`, for which the IC50 (on Ephrin type-B receptor 4; in data set [3]; in data set [6]; in [4]; in data set [5]; in [7]) was > 1 µM in each case. In addition, the concentration for half-maximal inhibition (IC50) in data set [8] and in data set [9] was > 1 µM each time. The bioavailability – broadly, the share of a dose that reaches the circulation, judged against a reference dose that is usually intravenous – in data set [10] is < 1%. Besides, in [11], the microsomal CLint (in general, the rate of metabolic loss divided by the concentration) at 1 µM was found to be 663 µL/min/mg. Moreover, the thermodynamic solubility (as a rule, the concentration in solution at equilibrium with solid) in [12] is 5 µg/mL (≈ 10.2 µM).
Take `CNc1nccc(-c2cccnc2Oc2ccc(Nc3nnc(-c4ccc(F)cc4)c4ccccc34)cc2)n1`: the half-maximal inhibitory concentration (IC50) (against Ephrin type-B receptor 4; in [3]; in data set [6]; in data set [4]; in [5]) was > 25 µM throughout. In addition, the solubility (thermodynamic) in data set [12] was > 200 µg/mL. The Cp result in the data set with Plasma [13] was “>= 20000 ng/ml”. The concentration at 24 h in data set [14] amounted to 2460 ng/mL. Further, in data set [15], the fraction unbound at 10 µM is < 0.001. Moreover, the unbound concentration with Plasma [16] is < 20 ng/mL; in the data set with Plasma [17], < 2.5 ng/mL.
